Data: ChEMBL document CHEMBL1127560, “Tyrosine kinase inhibitors. 3. Structure-activity relationships for inhibition of protein tyrosine kinases by nuclear-substituted derivatives of 2,2'-dithiobis(1-methyl-N-phenyl-1H-indole-3-carboxamide)” (J Med Chem, 1994)

Key:
[1] = target: Epidermal growth factor receptor (Homo sapiens, UniProt P00533); assay: Inhibition of tyrosine phosphorylation activity of the epidermal growth factor receptor (EGFR) tyrosine kinase from human A-431 carcinoma cell-shed membrane vesicles
[2] = tested on: Swiss 3T3 (Mus musculus); assay: Inhibition of Swiss 3T3 Mouse fibroblast proliferation
[3] = target: Epidermal growth factor receptor (Mus musculus, UniProt Q01279); assay: Inhibition of epidermal growth factor receptor (EGFR-mediated tyrosine autophosphorylation in mouse fibroblasts.
Summary of the method: (§1)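 Confluent Swiss 3T3 fibroblasts were pretreated 2 h with graded compound concentrations, then stimulated 5 min with EGF or PDGF. Monolayers were lysed in boiling Laemmli buffer and resolved on 4–20% SDS gels. Blots were probed with antiphosphotyrosine antibody (1 μg/mL) and [¹²⁵I]protein A, and receptor autophosphorylation was quantified by densitometry. IC50 is 50% inhibition of autophosphorylation.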

[4] = target: Platelet-derived growth factor receptor (Mus musculus, UniProt P05622+P26618); assay: Inhibition of PDGF receptor autophosphorylation in mouse fibroblasts; format: protein-complex assay; summary of the method: as §1
[5] = tested on: A-431; assay: Inhibition of A431 human epidermoid carcinoma cell proliferation; format: functional, cell-based
Summary of the method: (§2)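 Cells kept in dMEM/F12 (50:50) with 10% fetal bovine serum. 2 × 10⁴ cells were seeded into wells holding compound dilutions in DMSO and exposed for 72 h at 37 °C under 5% CO₂. Growth was read by electronic cell count. IC50 is the concentration giving 50% growth inhibition, as the mean of two separate duplicate determinations.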

[6] = tested on: KG-1; assay: Inhibition of kg1A acute myelogenous leukemia cell proliferation; format: functional, cell-based; details: Homo sapiens; summary of the method: as §2
[7] = tested on: K562; assay: Inhibition of K562 chronic myelogenous leukemia cell proliferation; format: functional, cell-based; details: Homo sapiens; summary of the method: as §2

Chain of Epidermal growth factor receptor (Mus musculus, UniProt Q01279) (Q01279 whole entry): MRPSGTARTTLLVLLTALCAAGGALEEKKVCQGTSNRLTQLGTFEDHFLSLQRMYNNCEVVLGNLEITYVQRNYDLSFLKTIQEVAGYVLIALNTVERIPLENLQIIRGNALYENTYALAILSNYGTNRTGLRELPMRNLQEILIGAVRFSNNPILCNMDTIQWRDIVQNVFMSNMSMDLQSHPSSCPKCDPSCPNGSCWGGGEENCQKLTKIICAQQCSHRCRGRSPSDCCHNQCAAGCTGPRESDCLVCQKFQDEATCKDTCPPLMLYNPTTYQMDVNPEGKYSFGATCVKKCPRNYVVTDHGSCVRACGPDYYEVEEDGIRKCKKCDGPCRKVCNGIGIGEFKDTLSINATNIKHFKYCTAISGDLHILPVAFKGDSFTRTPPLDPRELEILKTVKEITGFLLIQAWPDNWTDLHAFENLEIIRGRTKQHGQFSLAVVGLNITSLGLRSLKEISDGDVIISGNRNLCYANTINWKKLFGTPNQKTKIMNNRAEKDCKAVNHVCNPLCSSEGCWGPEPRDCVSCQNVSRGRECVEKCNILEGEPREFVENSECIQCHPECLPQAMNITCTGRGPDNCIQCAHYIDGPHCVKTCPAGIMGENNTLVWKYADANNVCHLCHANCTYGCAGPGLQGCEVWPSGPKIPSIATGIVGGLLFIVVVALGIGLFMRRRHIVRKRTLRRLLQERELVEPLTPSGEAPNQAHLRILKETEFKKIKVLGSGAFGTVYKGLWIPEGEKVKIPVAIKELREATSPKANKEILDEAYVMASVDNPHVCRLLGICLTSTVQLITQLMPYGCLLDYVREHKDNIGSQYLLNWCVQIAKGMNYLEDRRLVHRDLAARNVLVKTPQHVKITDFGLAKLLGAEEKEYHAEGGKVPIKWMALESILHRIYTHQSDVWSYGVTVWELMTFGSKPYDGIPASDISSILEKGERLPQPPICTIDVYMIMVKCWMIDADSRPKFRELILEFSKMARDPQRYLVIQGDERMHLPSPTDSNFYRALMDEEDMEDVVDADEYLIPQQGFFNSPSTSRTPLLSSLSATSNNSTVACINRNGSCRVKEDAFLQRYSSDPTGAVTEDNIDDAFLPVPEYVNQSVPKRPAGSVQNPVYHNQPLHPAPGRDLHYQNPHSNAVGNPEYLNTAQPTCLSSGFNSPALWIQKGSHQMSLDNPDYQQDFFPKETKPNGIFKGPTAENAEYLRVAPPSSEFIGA
Chain of Epidermal growth factor receptor (Homo sapiens, UniProt P00533) (P00533 whole entry): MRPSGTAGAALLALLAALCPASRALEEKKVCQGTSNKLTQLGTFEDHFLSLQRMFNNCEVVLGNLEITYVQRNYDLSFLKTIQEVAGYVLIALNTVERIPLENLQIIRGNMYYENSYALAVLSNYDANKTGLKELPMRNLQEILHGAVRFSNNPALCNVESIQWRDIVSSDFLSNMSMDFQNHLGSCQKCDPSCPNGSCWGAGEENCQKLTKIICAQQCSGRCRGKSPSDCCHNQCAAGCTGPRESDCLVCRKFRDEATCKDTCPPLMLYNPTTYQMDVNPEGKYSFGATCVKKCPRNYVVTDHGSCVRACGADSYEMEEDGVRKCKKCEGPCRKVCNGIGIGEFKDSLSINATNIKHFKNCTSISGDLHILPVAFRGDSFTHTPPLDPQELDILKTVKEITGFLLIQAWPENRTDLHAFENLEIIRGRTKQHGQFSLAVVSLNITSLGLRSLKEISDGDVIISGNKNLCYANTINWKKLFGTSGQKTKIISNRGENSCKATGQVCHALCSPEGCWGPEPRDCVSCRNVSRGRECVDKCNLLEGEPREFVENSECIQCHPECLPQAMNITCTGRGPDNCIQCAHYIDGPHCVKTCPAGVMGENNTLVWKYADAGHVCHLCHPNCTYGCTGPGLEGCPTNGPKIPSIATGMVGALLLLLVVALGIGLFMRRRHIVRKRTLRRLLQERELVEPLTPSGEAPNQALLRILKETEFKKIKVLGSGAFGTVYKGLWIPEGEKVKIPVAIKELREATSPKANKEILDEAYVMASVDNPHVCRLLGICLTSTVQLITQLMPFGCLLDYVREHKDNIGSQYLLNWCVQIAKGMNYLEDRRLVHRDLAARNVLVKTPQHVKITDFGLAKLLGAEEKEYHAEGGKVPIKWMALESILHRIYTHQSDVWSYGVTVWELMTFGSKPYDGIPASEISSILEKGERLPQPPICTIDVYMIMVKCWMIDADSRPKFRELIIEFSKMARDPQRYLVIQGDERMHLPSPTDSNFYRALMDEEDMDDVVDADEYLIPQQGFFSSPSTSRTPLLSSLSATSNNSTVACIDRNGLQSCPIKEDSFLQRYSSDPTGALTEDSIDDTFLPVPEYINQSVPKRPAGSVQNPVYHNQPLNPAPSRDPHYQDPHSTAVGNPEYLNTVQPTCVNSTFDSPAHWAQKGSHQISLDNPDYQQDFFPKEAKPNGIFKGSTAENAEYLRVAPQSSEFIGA

| SMILES | IC50 [1] [µM] | IC50 [2] [µM] | further results |
| --- | --- | --- | --- |
| COc1cccc2c(C(=O)Nc3ccccc3)c(SSc3c(C(=O)Nc4ccccc4)c4cccc(OC)c4n3C)n(C)c12 | – | 24 | IC50 [3]: > 100 µM; IC50 [4]: > 100 µM |
| Cc1ccc2c(c1)c(C(=O)Nc1ccccc1)c(SSc1c(C(=O)Nc3ccccc3)c3cc(C)ccc3n1C)n2C | > 100 | 22 | – |
| COc1ccc2c(C(=O)Nc3ccccc3)c(SSc3c(C(=O)Nc4ccccc4)c4ccc(OC)cc4n3C)n(C)c2c1 | – | 17 | IC50 [4]: > 100 µM |
| Cn1c(SSc2c(C(=O)Nc3ccccc3)c3cc(C(F)(F)F)ccc3n2C)c(C(=O)Nc2ccccc2)c2cc(C(F)(F)F)ccc21 | > 100 | – | – |
| CN1C(=S)C(C(=O)Nc2ccccc2)c2cc(Cl)ccc21 (centres undefined) | > 100 | – | – |
| CN1C(=S)C(C(=O)Nc2ccccc2)c2ccccc21 (centres undefined) | – | 64 | IC50 [5]: 15 µM; IC50 [3]: > 100 µM; IC50 [6]: 38 µM; IC50 [7]: 32 µM; IC50 [4]: 17 µM |
| CN1C(=S)C(C(=O)Nc2ccccc2)c2cccnc21 (centres undefined) | > 100 | – | – |
| Cn1c(SSc2c(C(=O)Nc3ccccc3)c3cccnc3n2C)c(C(=O)Nc2ccccc2)c2cccnc21 | – | 10 | IC50 [3]: > 25 µM; IC50 [4]: > 25 µM |
| CN1C(=S)C(C)(C(=O)Nc2ccccc2)c2ccccc21 (centres undefined) | > 100 | – | – |
| Cn1c(SSc2c(C(=O)Nc3ccccc3)c3cc(F)ccc3n2C)c(C(=O)Nc2ccccc2)c2cc(F)ccc21 | > 100 | – | – |
| CC(=O)Oc1ccc2c(C(=O)Nc3ccccc3)c(SSc3c(C(=O)Nc4ccccc4)c4ccc(OC(C)=O)cc4n3C)n(C)c2c1 | > 100 | – | – |
| Cc1cccc2c(C(=O)Nc3ccccc3)c(SSc3c(C(=O)Nc4ccccc4)c4cccc(C)c4n3C)n(C)c12 | > 100 | – | – |
| Cn1c(SSCc2ccccc2)c(C(=O)Nc2ccccc2)c2ccccc21 | > 100 | – | – |
| Cn1c(SSc2c(C(=O)Nc3ccccc3)c3cc([N+](=O)[O-])ccc3n2C)c(C(=O)Nc2ccccc2)c2cc([N+](=O)[O-])ccc21 | 5 | – | – |
| Cc1ccc2c(C(=O)Nc3ccccc3)c(SSc3c(C(=O)Nc4ccccc4)c4ccc(C)cc4n3C)n(C)c2c1 | > 100 | 96 | – |
| Cn1c(SSc2ccccc2)c(C(=O)Nc2ccccc2)c2ccccc21 | > 100 | – | – |
| CSc1c(C(=O)Nc2ccccc2)c2ccccc2n1C | > 100 | – | – |

More lines, main results first:

| IC50 [1] [µM] | SMILES | IC50 [2] [µM] | further results |
| --- | --- | --- | --- |
| 9.9 | CC(=O)Oc1cccc2c(C(=O)Nc3ccccc3)c(SSc3c(C(=O)Nc4ccccc4)c4cccc(OC(C)=O)c4n3C)n(C)c12 | – | – |
| > 100 | Cn1c(SSc2c(C(=O)Nc3ccccc3)c3cccc(Cl)c3n2C)c(C(=O)Nc2ccccc2)c2cccc(Cl)c21 | – | – |
| > 100 | Cc1cccc2c1c(C(=O)Nc1ccccc1)c(SSc1c(C(=O)Nc3ccccc3)c3c(C)cccc3n1C)n2C | 4 | – |
| 40.5 | Cn1c(SSc2c(C(=O)Nc3ccccc3)c3cc(O)ccc3n2C)c(C(=O)Nc2ccccc2)c2cc(O)ccc21 | – | – |
| 100 | Cn1c(SSc2c(C(=O)Nc3ccccc3)c3c(Cl)cccc3n2C)c(C(=O)Nc2ccccc2)c2c(Cl)cccc21 | – | – |
| > 100 | COc1cccc2c1c(C(=O)Nc1ccccc1)c(SSc1c(C(=O)Nc3ccccc3)c3c(OC)cccc3n1C)n2C | 1.9 | – |
| > 100 | COc1ccc2c(c1)c(C(=O)Nc1ccccc1)c(SSc1c(C(=O)Nc3ccccc3)c3cc(OC)ccc3n1C)n2C | 20 | – |
| > 100 | Cn1c(SSc2c(C(=O)Nc3ccccc3)c3ccc(Cl)cc3n2C)c(C(=O)Nc2ccccc2)c2ccc(Cl)cc21 | – | – |
| 10 | Cn1c(SSc2c(C(=O)Nc3ccccc3)c3ccccc3n2C)c(C(=O)Nc2ccccc2)c2ccccc21 | 12 | IC50 [5]: 14 µM; IC50 [3]: > 100 µM; IC50 [6]: 12 µM; IC50 [7]: 18 µM; IC50 [4]: > 100 µM |
| 20 | CC(=O)Oc1cccc2c1c(C(=O)Nc1ccccc1)c(SSc1c(C(=O)Nc3ccccc3)c3c(OC(C)=O)cccc3n1C)n2C | – | – |
| 100 | Cn1c(SSc2c(C(=O)Nc3ccccc3)c3cccc(O)c3n2C)c(C(=O)Nc2ccccc2)c2cccc(O)c21 | – | – |
